Laboratory results taken from ChEMBL document CHEMBL3616442, “Unconventional Knoevenagel-type indoles: Synthesis and cell-based studies for the identification of pro-apoptotic agents” (Eur J Med Chem, 2015).

Legend:
[1] = test system: TK-10; assay: Growth inhibition of human TK10 cells after 48 hrs by sulforhodamine B assay; assay type: functional; conditions: TK-10, 48 h
[2] = Cytotoxicity against human SKMES1 cells after 96 hrs by MTT assay; assay type: functional, cell-based; conditions: SK-MES-1, 96 h
Outline: (§1)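 ATCC cell lines, mycoplasma-free by Hoechst staining. Haematological lines in RPMI-1640, solid-tumour and normal fibroblast lines in their own media, all with 10% FCS and antibiotics, at 37 °C in 5% CO₂. Compounds added as serial dilutions from a 100 mM DMSO stock diluted in medium. Viability by MTT after 96 h at 37 °C. Mean ± SD of three independent determinations.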

[3] = test system: UACC-257; assay: Growth inhibition of human UACC257 cells after 48 hrs by sulforhodamine B assay; assay type: functional; conditions: UACC-257, 48 h
[4] = test system: SK-MEL-28; assay: Cytotoxicity against human SK-MEL-28 cells after 96 hrs by MTT assay; assay type: functional, cell-based; conditions: SK-MEL-28, 96 h; outline: as §1
[5] = test system: OVCAR-3; assay: Growth inhibition of human OVCAR3 cells after 48 hrs by sulforhodamine B assay; assay type: functional; conditions: OVCAR-3, 48 h
Outline: (§2)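 NCI 60-cell-line screen. Compounds tested at five 10-fold dilutions from 10^-4 to 10^-8 M. Cells exposed for the last 48 h of a 72 h incubation, growth estimated by sulforhodamine B protein assay. GI50 is the concentration giving 50% growth inhibition. Values beyond the tested range are expressed as greater or lesser than the extreme concentration.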

[6] = test system: SNB-75; assay: Growth inhibition of human SNB75 cells after 48 hrs by sulforhodamine B assay; assay type: functional; conditions: SNB-75, 48 h
[7] = test system: DU-145; assay: Cytotoxicity against human DU145 cells after 96 hrs by MTT assay; assay type: functional, cell-based; conditions: DU-145, 96 h; outline: as §1
[8] = test system: HL-60; assay: Antiproliferative activity against human HL60 cells after 3 days incubation by alamar blue method; assay type: functional
Outline: (§3)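 HL-60 and K562 grown in RPMI 1640, MCF-7 in DMEM, each with 10% FCS, penicillin G and streptomycin. Seeded at 4x10⁴ (HL-60, K562) or 2x10⁴ (MCF-7) cells per well with serial compound dilutions, incubated 3 days at 37 °C. Alamar blue added for 3 h at 37 °C in the dark, fluorescence read at ex 544/em 590 nm. IC50 versus untreated controls by linear regression.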

[9] = test system: A498; assay: Growth inhibition of human A498 cells after 48 hrs by sulforhodamine B assay; assay type: functional; conditions: A498, 48 h; outline: as §2
[10] = test system: HepG2; assay: Cytotoxicity against human HepG2 cells after 96 hrs by MTT assay; assay type: functional, cell-based; conditions: HepG2, 96 h; outline: as §1
[11] = Growth inhibition of human Hs 578T cells after 48 hrs by sulforhodamine B assay; assay type: functional; outline: as §2
[12] = test system: IGROV-1; assay: Growth inhibition of human IGROV1 cells after 48 hrs by sulforhodamine B assay; assay type: functional; conditions: IGROV-1, 48 h; outline: as §2
[13] = test system: MCF7; assay: Induction of apoptosis in human MCF7 cells by propidium iodide staining based flow cytometric analysis; assay type: functional; conditions: TDE = time-dependent effect
Outline: (§4)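 After treatment, cells harvested, fixed in ice-cold 70% ethanol at 4 °C, stained 30 min at 37 °C in the dark with 100 µg/mL propidium iodide plus 10 µg/mL RNase A; 10,000 gated cells analysed at 488 nm with debris excluded; apoptosis followed over time; mean ± S.E.M. of three independent experiments run in triplicate.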

[14] = test system: MCF7; assay: Antiproliferative activity against human MCF7 cells after 3 days incubation by alamar blue method; assay type: functional; outline: as §3
[15] = test system: SK-MEL-5; assay: Growth inhibition of human SK-MEL-5 cells after 48 hrs by sulforhodamine B assay; assay type: functional; conditions: SK-MEL-5, 48 h
[16] = test system: CCRF-CEM; assay: Growth inhibition of human CCRF-CEM cells after 48 hrs by sulforhodamine B assay; assay type: functional; outline: as §2
[17] = Growth inhibition of human RXF393 cells after 48 hrs by sulforhodamine B assay; assay type: functional; conditions: RXF 393, 48 h
[18] = test system: K562; assay: Antiproliferative activity against human K562 cells after 3 days incubation by alamar blue method; assay type: functional; outline: as §3
[19] = test system: OVCAR-8; assay: Growth inhibition of human OVCAR8 cells after 48 hrs by sulforhodamine B assay; assay type: functional; conditions: OVCAR-8, 48 h
[20] = test system: NCI-H226; assay: Growth inhibition of human NCI-H226 cells after 48 hrs by sulforhodamine B assay; assay type: functional; conditions: NCI-H226, 48 h; outline: as §2
[21] = test system: CCRF-CEM; assay: Cytotoxicity against human CCRF-CEM cells after 96 hrs by MTT assay; assay type: functional, cell-based; outline: as §1
[22] = test system: A549; assay: Growth inhibition of human A549 cells after 48 hrs by sulforhodamine B assay; assay type: functional; conditions: A549, 48 h; outline: as §2
[23] = test system: HL-60; assay: Induction of apoptosis in human HL60 cells by propidium iodide staining based flow cytometric analysis; assay type: functional; outline: as §4
[24] = Growth inhibition of human HCC2998 cells after 48 hrs by sulforhodamine B assay; assay type: functional; conditions: HCC 2998, 48 h; outline: as §2
[25] = Cytotoxicity against human CRL7065 cells after 96 hrs by MTT assay; assay type: cell-based; conditions: CRL-7065, 96 h; outline: as §1
[26] = test system: CCRF-SB; assay: Cytotoxicity against human CCRF-SB cells after 96 hrs by MTT assay; assay type: functional, cell-based; outline: as §1
[27] = test system: MCF7; assay: Cytotoxicity against human MCF7 cells after 96 hrs by MTT assay; assay type: functional, cell-based; conditions: MCF7, 96 h; outline: as §1
[28] = test system: 786-0; assay: Growth inhibition of human 786-0 cells after 48 hrs by sulforhodamine B assay; assay type: functional; conditions: 786-0, 48 h; outline: as §2
[29] = test system: K562; assay: Induction of cell cycle arrest in human K562 cells assessed as accumulation at G2/M phase after 24 hrs by propidium iodide staining based flow cytometric analysis; assay type: functional
Outline: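 Propidium iodide/RNase A flow cytometry of ethanol-fixed cells, 10,000 gated events at 488 nm; G2/M fraction measured after 18 h treatment (HL-60, MCF-7) or 24 h (K562); mean ± S.E.M. of three independent experiments.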

[30] = test system: WIL2-NS; assay: Cytotoxicity against human WIL2-NS cells after 96 hrs by MTT assay; assay type: functional, cell-based; outline: as §1
[31] = test system: UACC-62; assay: Growth inhibition of human UACC62 cells after 48 hrs by sulforhodamine B assay; assay type: functional; conditions: UACC-62, 48 h
[32] = test system: K562; assay: Induction of apoptosis in human K562 cells by propidium iodide staining based flow cytometric analysis; assay type: functional; conditions: TDE = time-dependent effect; outline: as §4
[33] = test system: MRC5; assay: Cytotoxicity against human MRC5 cells after 96 hrs by MTT assay; assay type: cell-based; conditions: MRC5, 96 h; outline: as §1
[34] = test system: HCT-15; assay: Growth inhibition of human HCT15 cells after 48 hrs by sulforhodamine B assay; assay type: functional; conditions: HCT-15, 48 h; outline: as §2
[35] = Growth inhibition of human SF539 cells after 48 hrs by sulforhodamine B assay; assay type: functional; conditions: SF-539, 48 h

In the case of `COc1ccc(-c2[nH]c3ccccc3c2/C=C(\C#N)S(=O)(=O)c2ccccc2)cc1`, the GI50 [1] is reported as 4800 nM, the EC50 [2] is reported as 43000 nM and the GI50 [3] is reported as 10700 nM. The EC50 [4] was over 100000 nM, the GI50 [5] was 244 nM and the GI50 [6] was 379 nM. The EC50 [7] was 2000 nM, the Activity [8] was “Dose-dependent effect” and the GI50 ([8]; HL-60, 72 h) was 660 nM. The GI50 [9] was 1100 nM, the EC50 [10] was 11000 nM and the GI50 [11] was 682 nM. For the same compound, the GI50 [12] was 19300 nM, the Activity [13] was “tde” and the Activity [14] was “Dose-dependent effect”. For the same compound, the GI50 ([14]; MCF7, 72 h) was 5600 nM, the GI50 [15] was 344 nM and the GI50 [16] was 1300 nM. The GI50 [17] was 1000 nM, the Activity [18] was “Dose-dependent effect” and the GI50 ([18]; K562, 72 h) was 5280 nM. The GI50 [19] was 1300 nM, the GI50 [20] was 2800 nM and the EC50 [21] was 300 nM. For the same compound, the GI50 [22] was 803 nM, the Activity [23] was 65.5% and the Activity ([23]; TDE = time-dependent effect) was “tde”. The GI50 [24] was 1200 nM, the EC50 [25] was over 100000 nM and the EC50 [26] was 300 nM. The EC50 [27] was over 100000 nM, the GI50 [28] was 1200 nM and the Activity [29] was 42.4%. The EC50 [30] was 400 nM, the GI50 [31] was 597 nM and the Activity [32] was “tde”. The EC50 [33] was 73000 nM, the GI50 [34] was 554 nM and the GI50 [35] was 299 nM.
